This note sets out measurements from ChEMBL document CHEMBL2062385, “Bone-targeting glycol and NSAIDS ester prodrugs of rhein: synthesis, hydroxyapatite affinity, stability, anti-inflammatory, ulcerogenicity index and pharmacokinetics studies” (Eur J Med Chem, 2012).

The source made the active and inactive calls. The calls are words filed in the database; no cut-off is given here.

Data set [1] relates to Mus musculus. The data set can be described thus: Antiinflammatory activity in Kunming mouse assessed as inhibition of xylene-induced auricle tumefaction at 0.2 mmol/kg, po qd administered prior to challenge for 5 days measured 30 mins post challenge. It is filed as functional. In a few lines:
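Male Kunming mice (18-22 g), ten per group, dosed once daily for 5 days at 0.2 mmol/kg; controls got 0.9% NaCl. A 7 mm filter soaked in xylene was held on the right ear for 30 s, 1 h after the last dose. Mice were killed 30 min later and 7 mm ear punches taken. Inhibition = (1 − a/b)×100%, from tumefaction degree of control and test groups.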

Data set [2] is described as follows: Prodrug conversion at pH 7.4 assessed as hydrolysis up to 24 hrs by HPLC analysis. The conditions noted are these: buffer, pH 7.4, 24 h. It is filed as physicochemical. In a few lines: (§1)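 Prodrugs held at 37 °C for up to 24 h in phosphate-buffered saline adjusted to pH 1.2 or pH 7.4. Samples taken at set intervals. Released parent drugs quantified by C18 HPLC with methanol/0.1% H3PO4 90:10 (pH 2.3), 25 °C, 1.0 mL/min, 254 nm. Run in triplicate.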

Data set [3] is described as follows: Prodrug conversion at pH 1.2 assessed as hydrolysis up to 24 hrs by HPLC analysis. It is filed as physicochemical. The conditions noted are these: buffer, pH 1.2, 24 h. In a few lines: as §1
The test system of the next data set is Hydroxyapatite. Description: Binding affinity to bone mineral hydroxyapatite after 30 mins by RP-HPLC analysis. In a few lines: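 Each compound (10 mL, 0.1 mmol/L in water) stirred vigorously with 20, 40 or 80 mg hydroxyapatite for 30 min. Then analysed by HPLC on C18 with methanol/0.1% H3PO4 90:10 (pH 2.3), 25 °C, 1.0 mL/min, 254 nm detection. n = 3.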

Data set [4] relates to Mus musculus. Description: Ulcerogenic activity in Kunming mouse assessed as ulcer index at 1 mmol/kg, po measured after 4 hrs. It is filed as toxicity, organism-based. The conditions noted are these: in vivo. The method in brief: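 Kunming mice of either sex (18-22 g), ten per group, fasted from food and water for 24 h. Then given 1.0 mmol/kg orally as a suspension in 1% methylcellulose. Killed at 4 h; stomachs fixed 30 min in 10% formaldehyde, opened along the greater curvature and ulcers measured under a magnifier. Ulcer index = summed lesion length (mm) per stomach averaged over 10 animals.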

Data set [5] can be described thus: AUC (0 to 9 hrs) in Sprague-Dawley rat at 10 mg/kg, po. It is filed as ADME, organism-based. More on the design: time < 9 hr, dose 10 mg/kg, route oral. The conditions noted are these: plasma. The method in brief:
(§2)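 SD rats of either sex (200 ± 20 g), six per group, dosed by gastric intubation after recovery from anesthesia. Arterial blood (~0.5 mL) drawn predose and at 0.17, 0.33, 0.5, 0.75, 1, 1.5, 2, 2.5, 3, 4, 5, 7 and 9 h. Plasma separated at once by centrifugation. Rhein in plasma measured by HPLC with diode-array detection.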

The nature of data set [6]: Tmax in Sprague-Dawley rat at 10 mg/kg, po. It is filed as ADME, organism-based. The arrangement: dose 10 mg/kg, route oral. The conditions noted are these: in vivo. The method in brief: as §2
A short description of data set [7]: Cmax in Sprague-Dawley rat at 10 mg/kg, po. It is filed as ADME, organism-based. More on the design: dose 10 mg/kg, route oral. The conditions noted are these: in vivo. In a few lines: as §2
Data set [8] can be described thus: MRT (0 to 9 hrs) in Sprague-Dawley rat at 10 mg/kg, po. It is filed as ADME, organism-based. The arrangement: dose 10 mg/kg, route oral. The conditions noted are these: in vivo. The method in brief:
as §2

Data set [9] in a line: Half life in Sprague-Dawley rat at 10 mg/kg, po. It is filed as ADME, organism-based. More on the design: dose 10 mg/kg, route oral. The conditions noted are these: in vivo. In a few lines:
as §2

Data set [10] can be described thus: AUC (0 to infinity) in Sprague-Dawley rat at 10 mg/kg, po. It is filed as ADME, organism-based. More on the design: time infinity, dose 10 mg/kg, route oral. The conditions noted are these: plasma. The method in brief:
as §2

Data set [11] in a line: MRT (0 to infinity) in Sprague-Dawley rat at 10 mg/kg, po. The arrangement: dose 10 mg/kg, route oral. It is filed as ADME, organism-based. The conditions noted are these: in vivo. In a few lines: as §2

In the case of `CC(=O)Oc1cccc2c1C(=O)c1c(OC(C)=O)cc(C(=O)OCCOCCOC(=O)C(C)c3ccc(CC(C)C)cc3)cc1C2=O` (stereo not given), the inhibition in vivo at 200 µmol/kg in the data set on Mus musculus [1] came to 33%. The Drug metabolism result in data set [2] and in [3] was “Active” in each case. The result in the data set on Hydroxyapatite was Active.
As to `CC(=O)Oc1cccc2c1C(=O)c1c(OC(C)=O)cc(C(=O)OCCOCCO)cc1C2=O`, in the data set with Mus musculus [1], the inhibition in vivo at 200 µmol/kg came to 15%. Moreover, the Drug metabolism entry in data set [2] and in [3] was “Active” each time. Besides, the result with Hydroxyapatite was Active.
As to `O=C(OCCO)c1cc(O)c2c(c1)C(=O)c1cccc(O)c1C2=O`, in the data set on Mus musculus [1], the inhibition in vivo at 200 µmol/kg was found to be 13.9%. Further, the Drug metabolism result in [2] and in data set [3] was “Active” each time. Also, the outcome with Hydroxyapatite was Active.
For the compound `O=C(OCCOCCO)c1cc(O)c2c(c1)C(=O)c1cccc(O)c1C2=O`, the inhibition in vivo at 200 µmol/kg in the data set on Mus musculus [1] was found to be 17.2%. Further, the Drug metabolism result in [2] and in [3] was “Active” in each case. Also, the result in the data set with Hydroxyapatite was Active.
As to `CC(C)Cc1ccc(C(C)C(=O)OCCOCCOCCOC(=O)c2cc(O)c3c(c2)C(=O)c2cccc(O)c2C3=O)cc1` (stereo not given), in the data set on Mus musculus [1], the inhibition in vivo at 200 µmol/kg worked out at 33.9%. In addition, the Drug metabolism entry in data set [2] and in [3] was “Active” in each case. The result in the data set on Hydroxyapatite was Active. In addition, in the data set with Mus musculus [4], the UI is listed as 5.8.
Consider `CC(=O)Oc1cccc2c1C(=O)c1c(OC(C)=O)cc(C(=O)OCCOCCOCCO)cc1C2=O`, for which the inhibition in vivo at 200 µmol/kg in the data set with Mus musculus [1] is 19.5%. Further, the Drug metabolism entry in data set [2] and in [3] was “Active” each time. In addition, in the data set with Hydroxyapatite, the result was Active.
As for `CC(=O)Oc1cccc2c1C(=O)c1c(OC(C)=O)cc(C(=O)OCCOCCOCCOC(=O)C(C)c3ccc(CC(C)C)cc3)cc1C2=O` (stereo not given), the inhibition in vivo at 200 µmol/kg in the data set with Mus musculus [1] came to 29.3%. For the same compound, the Drug metabolism entry in data set [2] and in [3] was “Active” throughout. In addition, the outcome with Hydroxyapatite was Active.
On to `O=C(O)Cc1ccccc1Nc1c(Cl)cccc1Cl` [DICLOFENAC], for which the inhibition in vivo at 200 µmol/kg with Mus musculus [1] was 41.9%.
Regarding `CC(=O)Oc1ccccc1C(=O)OCCOC(=O)c1cc(OC(C)=O)c2c(c1)C(=O)c1cccc(OC(C)=O)c1C2=O`, in the data set on Mus musculus [1], the inhibition in vivo at 200 µmol/kg is 19.9%. Further, the Drug metabolism entry in data set [2] and in data set [3] was “Active” in each case. Besides, in the data set on Hydroxyapatite, the result was Active.
Regarding `CC(=O)Oc1ccccc1C(=O)OCCOC(=O)c1cc(O)c2c(c1)C(=O)c1cccc(O)c1C2=O`, the inhibition in vivo at 200 µmol/kg with Mus musculus [1] was determined as 19.6%. Moreover, the Drug metabolism entry in [2] and in [3] was “Active” in each case. Also, the outcome in the data set on Hydroxyapatite was Active.
`COc1ccc2cc(C(C)C(=O)OCCOC(=O)c3cc(O)c4c(c3)C(=O)c3cccc(O)c3C4=O)ccc2c1` (stereo not given): the AUC(0-t) at 9 h in data set [5] was 4420 ng·h/mL. In addition, in [6], the Tmax came out at 1.75 h. Besides, the Cmax in [7] amounted to 1090 ng/mL. Further, in the data set on Mus musculus [1], the inhibition in vivo at 200 µmol/kg was 23.9%. The compound also returned an MRT last in [8] of 3.46 h. The Drug metabolism entry in data set [2] and in [3] was “Active” in each case. Further, in the data set on Hydroxyapatite, the result was Active. This compound also showed a half-life in data set [9] of 2.19 h. Also, in the data set with Mus musculus [4], the UI turned out to be 5.8. Besides, the AUC(0-inf) in [10] is 4860 ng·h/mL. The compound further came in with an MRT inf in [11] of 4.23 h.
